Source: PubChem BioAssay AID588478 (ICCB-Longwood Screening Facility, Harvard Medical School, 2011)
Among all 330,000 compounds or so, about 1,100 (0.33%) were called active. What follows is part of a selection rich in actives, with near analogues and random picks from the rest. A number with no mark means an inactive call.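 How the source made its calls: active means mean inhibition over replicate wells above about 20% (limit read from the data); inactive means the rest.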

These compounds were tested against Ubiquitin carboxyl-terminal hydrolase isozyme L5 (Homo sapiens) (UniProt Q9Y5K5) (assay: proteasome-bound UCH37 DUB activity blockers – biochemical, Ub-AMC cleavage, fluorescence, primary screen (AID 588478;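 further: 0% = compound-free wells with enzyme and 100% = wells lacking proteasome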)). Details: purified proteasome/UCH37, Ub-AMC cleavage fluorescence; stronger effect = higher value; concentration not given here.
Method in brief: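 Reagent: Ub-AMC substrate; assay system: Proteasome-associated human UCH37 deubiquitinase; controls: no-proteasome and no-compound wells; read-out: % inhibition of Ub-AMC cleavage fluorescence; timing: 30 min preincubation with enzyme, 25 min cleavage at room temperature; signal: AMC fluorescence from Ub-AMC cleavage, excitation 355 nm, emission 460 nm; buffer or medium: Tris-HCl pH 7.4 plus ovalbumin, ATP-MgCl2, DTT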

Ubiquitin carboxyl-terminal hydrolase isozyme L5 (Homo sapiens), sequence (Q9Y5K5 whole entry, looked up): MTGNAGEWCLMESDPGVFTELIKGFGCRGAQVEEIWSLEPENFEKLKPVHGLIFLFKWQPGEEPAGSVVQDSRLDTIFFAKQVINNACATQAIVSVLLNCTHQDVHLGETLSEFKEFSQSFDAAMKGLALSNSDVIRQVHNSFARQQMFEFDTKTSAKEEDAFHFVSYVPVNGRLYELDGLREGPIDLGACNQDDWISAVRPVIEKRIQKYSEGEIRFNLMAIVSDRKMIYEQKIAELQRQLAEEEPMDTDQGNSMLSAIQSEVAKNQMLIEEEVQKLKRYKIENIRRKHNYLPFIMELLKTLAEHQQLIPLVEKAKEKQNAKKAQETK

| SMILES | inhibition |
| --- | --- |
| Nc1nonc1C(=O)NN=Cc1ccc([N+](=O)[O-])o1 | 13.2% |
| CNC(=O)Nc1ccc(C(=O)NN=CC23CC[C@@H](O)CC2(O)CC[C@@H]2[C@@H]3CCC3(C)C(C4=CC(=O)OC4)CCC23O)cc1 (stereo not given in full) | 3.8% |
| COc1ccc(N2C(=O)/C(=C/c3ccco3)C(=O)NC2=S)cc1 | 31.7% (active) |
| O=C1NC(=O)N(c2ccccc2)C(=O)/C1=C/c1ccc([N+](=O)[O-])s1 | 5.15% |
| CCC(C)n1c(O)c(/C=N/Nc2nc3c(c(=O)n(C)c(=O)n3C)n2C)c(=O)[nH]c1=S (stereo not given) | 21.4% (active) |
| C=CCN1CC[C@]23c4c5ccc(O)c4O[C@H]2C(=NNC(=O)c2ccccc2)CC[C@@]3(O)[C@H]1C5 | 4.43% |
| C#C[C@]1(O)CCC2C3CCC4=CC(=NOCC(=O)NC(C)C(=O)NC(CCSC)C(=O)O)CC[C@]4(C)C3CC[C@@]21C (stereo not given in full) | -1.31% |
| COc1ccc(C=NN=C(N)N[N+](=O)[O-])c(OC)c1 | 18.6% |
| CCCCCCCCCCCCn1ccc(=N)cc1 | 29.5% (active) |
| COc1cccc(N2C(=O)NC(=O)/C(=C\c3ccc([N+](=O)[O-])s3)C2=O)c1 | 11.5% |
| CN1CCN(N=Cc2c[nH]c3ccccc23)CC1 | 3.94% |
| CC12CCC3C(CCC4CC(=NO)CCC43C)C1CCC2O (stereo not given) | 2.36% |
| CC1=CC(=Cc2sc3ccccc3[n+]2C)C=C(C)O1 | 20.3% (active) |
| Oc1ccc(C=NNP(=S)(c2ccccc2)c2ccccc2)cc1O | 2.56% |
| O=C(CN1CCN(S(=O)(=O)c2cccc(Cl)c2)CC1)N1CCCCC1 | 5.51% |
| Brc1ccc2[nH]cc(C=NN3CCCCC3)c2c1 | 1.15% |
| COc1cccc(C(=O)N2C[C@H]3C[C@@H](C2)c2cccc(=O)n2C3)c1 | 2.34% |
| COC(=O)[C@H](Cc1ccccc1)NC(=O)Nc1ccc(S(N)(=O)=O)cc1 | 2.98% |
| COc1cc(C(=O)NC2CCN(Cc3ccccc3)CC2)cc(Cl)c1OC(C)C | 4.45% |
| Cc1ccccc1/C=C\c1nc(O)c([N+](=O)[O-])c(=O)[nH]1 | 11.3% |
